# Assay outcomes deposited in PubChem BioAssay by several laboratories.
# Hits are enriched below; roughly 4.1% of the tested compounds scored in any of these assays.
# Cl transport mod: modulates chloride dependent transport by human KCC2 | 190,000 compounds, 2.2% hits | AID 1456 | B-score of Tl+ flux slope (higher = more flux/activation; lower = inhibition) at 10 µM | KCC2 cells, thallium flux FluoZin-2 fluorescence;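 active means thallium flux slope and its plate-corrected score both differing from the plate sample mean at a set confidence after two filtering rounds, in either direction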;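 further: slope of fluorescence scaled to starting intensity during 10 to 20 s after thallium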
# KCNK9 block: inhibitors of human KCNK9 two-pore domain potassium channel | Q9NPC2 | HEK293 KCNK9, FluxOR thallium flux fluorescence; stronger effect = lower value | B-score at 10 µM | 310,000 compounds, 1.2% hits;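 active means ratio B-score over 3 SD below the library mean, with starting fluorescence within 5 SD of its mean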;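 further: negative B-score means less thallium flux so channel inhibition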
# KCNQ1 act: potentiates or activates the human KCNQ1 potassium channel. B-score at 10 µM. CHO-K1 KCNQ1, thallium flux FluxOR fluorescence; stronger effect = higher value. 310,000 compounds, 0.35% hits. P51787;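 active means fluorescence ratio B-score, a plate-corrected score, at least three library SD, with initial intensity B-score within 5 SD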
# Target sequence (P51787 whole entry, looked up): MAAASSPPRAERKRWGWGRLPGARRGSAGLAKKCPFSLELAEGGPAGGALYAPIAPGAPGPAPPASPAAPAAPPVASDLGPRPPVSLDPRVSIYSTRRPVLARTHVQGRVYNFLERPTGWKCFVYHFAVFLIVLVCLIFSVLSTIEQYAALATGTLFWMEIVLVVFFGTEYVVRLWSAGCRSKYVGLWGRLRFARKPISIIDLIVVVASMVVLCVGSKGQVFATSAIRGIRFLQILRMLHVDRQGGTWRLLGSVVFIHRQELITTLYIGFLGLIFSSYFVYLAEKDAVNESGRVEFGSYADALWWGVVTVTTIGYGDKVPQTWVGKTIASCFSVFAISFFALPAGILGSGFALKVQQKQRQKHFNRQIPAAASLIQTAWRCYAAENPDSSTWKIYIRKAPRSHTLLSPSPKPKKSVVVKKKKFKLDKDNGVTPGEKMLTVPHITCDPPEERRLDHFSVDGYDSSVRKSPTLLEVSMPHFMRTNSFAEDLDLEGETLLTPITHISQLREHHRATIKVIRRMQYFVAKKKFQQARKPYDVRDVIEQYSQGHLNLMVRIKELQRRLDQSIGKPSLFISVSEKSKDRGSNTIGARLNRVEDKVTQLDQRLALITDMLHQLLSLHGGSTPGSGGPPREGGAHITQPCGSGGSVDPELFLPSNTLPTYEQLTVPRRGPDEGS
#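 Doses: Single concentration per compound, DMSO matched to controls | Test system: KCNQ1-transfected CHO-K1 cells | Timing: 90 min dye loading and 20 min compound exposure, both at room temperature | Measured by: Kinetic FluxOR thallium fluorescence, 10-s 1-Hz baseline, 110-s post-stimulus read | Medium: Assay buffer with matched DMSO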
# KCNQ1 block: blocks the human KCNQ1 potassium channel; CHO-K1 KCNQ1, FluxOR thallium flux fluorescence; stronger effect = higher value; B-score at 10 µM; 310,000 compounds, 1.3% hits;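 active means compounds whose thallium flux B-score, printed positive for inhibition, exceeds three library SD while starting fluorescence stays within three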;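 further: channel opened by potassium depolarization with thallium stimulus after 20 min compound exposure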
# KCNK3 block: human KCNK3 channel inhibition, primary screen | CHO-KCNK3 thallium flux, FluxOR fluorescence; stronger effect = lower value | B-score at 10 µM | 340,000 compounds, 0.84% hits | AID 602410;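 active means B-score under library mean minus 4 SD, starting fluorescence ratio at most library mean plus 5 SD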;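 further: more negative B-score means stronger inhibition of thallium flux through KCNK3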
# hERG rescue: compounds protecting human hERG from proarrhythmic drug block. activation (rescue from dofetilide block), less the hit threshold, % at 10 µM. Q12809. CHO-hERG, FluxOR thallium flux, dofetilide IC70 present. 310,000 compounds, 0.51% hits. AID 1511;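 active means activation above the mean of controls blocked by dofetilide plus 5 SD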;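 further: thallium influx through hERG after potassium depolarization seen as dye fluorescence rise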
# Hits are given with their value; - = inactive; . = not tested or not shown.
SMILES,Cl transport mod,KCNK9 block,KCNQ1 act,KCNQ1 block,KCNK3 block,hERG rescue
C=CCN1C(=O)C(=O)N(Cc2nc3ccccc3s2)C1=O,.,-,-,-,-,-
COc1ccc(C(=O)NCc2nnc(SCC(=O)NCc3ccco3)o2)cc1,.,-,-,-,-,-
COc1ccc(OC)c(NC(=O)c2c(NC(=O)c3ccco3)sc3c2CCC3)c1,-,-7.54,-,-,.,-
CN(C(=O)COC(=O)C12CC3CC(CC(Cl)(C3)C1)C2)c1ccccc1,.,.,.,.,-,.
Cc1ccc(-c2nc(CS(=O)CC(=O)NCc3ccc4c(c3)OCO4)c(C)o2)cc1 (centres undefined),.,-,-,-,-,-
CC[n+]1c(/C=C/N(C)c2ccccc2)oc2ccc(Cl)cc21,-,-,-,-,-,-
CC(C)CC(c1nnnn1CC1CCCO1)N1CCN(c2nc3ccccc3s2)CC1 (centres undefined),-,-,-,-,-,-
CCN1CCN(c2ccc(NC(=O)c3ccc4c(c3)[nH]c(=O)n4Cc3ccc(F)cc3)cc2)CC1,-,-,-,-,-,-
CCN(Cc1ccccc1)S(=O)(=O)c1ccc(C(=O)N(CCCN(C)C)c2nc3cc4c(cc3s2)OCCO4)cc1,.,-,-,7,-,-
O=S(=O)(Nc1nc2ccccc2nc1Cl)c1ccc(Br)cc1,-,-,-,9,-,-
CCc1ccc2[nH]c(C(=O)Nc3ccc(Br)c(C)n3)cc2c1,.,-,-,-,-,-
O=C(c1ccc(N2CCCC2)c([N+](=O)[O-])c1)N1CCN(S(=O)(=O)c2ccccc2)CC1,.,.,.,.,-,.
CC(=O)C(C(C)=O)c1c(Cl)c(O)c(O)c2c(C(=O)c3ccccc3)coc12,-5.3,-,-,-,-,-
O=C(NC(=S)N(Cc1ccccc1)Cc1ccccc1)c1ccccc1F,64.8,-,13,-,-,16.4
CC1CCCCC1n1c(=S)[nH]c2ccccc2c1=O (centres undefined),187,-,19,-,-,-
CCOc1ccc(NC(=O)C(=O)NCCN2CCN(S(=O)(=O)c3ccc(C)cc3)CC2)cc1,.,-,-,-,-,-
COc1ccc(-c2sc(Nc3ccccc3)n[n+]2-c2ccc(F)cc2)c(OC)c1OC,.,-,-,7,-,-
N#CSCC(=O)c1cccc2ccccc12,12,.,.,.,-,.
O=C(NNC(=O)c1sccc1-n1cccc1)c1ccc(Cl)cc1,15.1,-,-,-,-,-
CCCCn1c(N)c(N(CC(C)C)C(=O)c2cccc(S(=O)(=O)N(CC)c3ccccc3)c2)c(=O)[nH]c1=O,.,.,.,.,-,.
CCOc1ccc2[nH]c(=O)c(CN(Cc3nnnn3Cc3ccco3)C3CCCCC3)cc2c1,-,-,-,-,-10,-
CCN(CC(=O)NCCc1ccc(S(N)(=O)=O)cc1)Cc1nc2ccccc2c(=O)[nH]1,-,-,-,-,-,4.8
N#Cc1ccc(CN2CCN(CC(=O)NCCc3ccc(Cl)cc3Cl)CC2)cc1,.,-,-,-,-,-
COc1cc(NC(=O)CN2C(=O)NC(CC(C)C)C2=O)cc(OC)c1OC (centres undefined),.,.,.,.,-,.
Cc1ccc(C(=O)NC(=S)N2CCN(c3cc(C)ccc3C)CC2)cc1,.,-,-,-,-,7.7
SMILES,Cl transport mod,KCNK9 block,KCNQ1 act,KCNQ1 block,KCNK3 block,hERG rescue
CCOc1ccc2c(S(=O)(=O)O)cccc2c1[N+](=O)[O-],.,.,.,.,-,.
COc1cc(OC)cc(-c2nc3ccccc3c(=O)n2OC(=O)c2ccc(C)c(C)c2)c1,-,-,-,7,-,-
NS(=O)(=O)c1ccc(NC(=S)Nc2ccc(OCc3ccccc3)cc2)cc1,-,-,30,-,-,-
Cc1noc(C)c1CSCC(=O)Nc1nc2ccc(S(C)(=O)=O)cc2s1,.,-,-,-,-,-
COc1cccc(C(=O)NCCN2CCN(c3ccccc3)CC2)c1,.,-,-,-,-,-
O=C(CSc1ccccc1F)NCC1(N2CCCCC2)CCCCC1,.,.,.,.,-,.
O=C(CCn1c(=O)c2sccc2n(CC(=O)OCc2ccccc2)c1=O)NCc1ccccc1,.,-,-,-,-,5.2
O=C(Cc1sc(-c2ccccc2)nc1-c1ccccc1)Nc1ccccc1,.,-,-,-,-,-
CCN(CC)S(=O)(=O)c1ccc(N2CCCCC2)c(NC(=O)/C=C/c2cc(OC)c(OC)c(OC)c2)c1,-,-6.86,-,-,-,-
CCOC(=O)c1c(C)n(-c2ccc(C)cc2)c2ccc(OCC(O)CNCC3CCCO3)cc12 (centres undefined),-,-,-,7,-,-
O=C1C2CCCN2C(=S)N1c1cc(Cl)ccc1Cl (centres undefined),.,.,.,.,-,.
S=c1[nH]cnc2scc(-c3ccccc3)c12,62,-,18,-,-,60
O=C(Nc1ccc(Nc2ccncc2)cc1)c1ccc(Nc2ccnc3ccc([N+](=O)[O-])cc23)cc1[N+](=O)[O-],-,-,-,-,-,13
O=C(OCC(=O)N(CCc1ccccc1)Cc1ccccc1)c1cccc(O)c1,.,-,-,-,-,-
COc1ccc2c(c1)C(=O)Cc1ccccc1O2,.,-,-,-,-,-
CCN(CC)C(=O)[C@H]1CC(CC(=O)NC/C=C(\C)CCC=C(C)C)C(=O)N2CCc3c([nH]c4ccccc34)[C@]12C (some centres undefined),.,.,.,.,-,.
COc1cc(/C=C2\SC(=S)N(C(Cc3ccccc3)C(=O)O)C2=O)ccc1O (centres undefined),-,-,-,-,-,-
O=C(CCNS(=O)(=O)c1ccccc1)OCC(=O)c1ccc(Cl)cc1,.,-,-,-,-,-
O=C1c2ccccc2C(=O)N1Cc1nc2ccccc2c(=O)n1CCCn1ccnc1,-,-,-,-,-,9.8
Cc1ccc(C)c(S(=O)(=O)NCc2ccc(C(=O)N3CCCCC3C)cc2)c1 (centres undefined),-,-6.8,-,-,-,-
CCOn1c(=O)c(-c2cccs2)[n+]([O-])c2ccccc21,3.78,-,-,-,-,-
CCOc1cccc(Oc2ccc(C(F)(F)F)cn2)c1,-,-7.9,-,-,-,-
O=S(=O)(NCCC(c1ccc(F)cc1)c1ccco1)c1ccccc1 (centres undefined),-,-7.4,-,-,-,-
CCOC(=O)COc1ccccc1/C=N\NC(=O)c1cc2c(ccc3ccccc32)o1,.,-6.84,-,10,-,-
CCCCNC(=O)C(C#N)c1nc2ccccc2nc1N1CCN(Cc2ccc3c(c2)OCO3)CC1 (centres undefined),.,.,.,.,-,.
O=C/C(=C\Nc1ccccn1)c1nc2ccccc2o1,-,-,-,-,-,-
CC(C)Cn1c(N)c(C(=O)COC(=O)c2cnc(Cl)c(Cl)c2)c(=O)n(C)c1=O,-,-,-,6,-,-
